From PubChem BioAssay
SIRT5 block – blocks human SIRT5 desuccinylation of peptide; Q9NXA8; Purified SirT5, succinyl-peptide AMC, trypsin-coupled fluorescence; inhibition, % at 15 µM; actives 1.1% (n = 330,000); in the data active = inhibition above about 15%
NSD2 HMT inh – NSD2 (human) methyltransferase inhibition. O96028. NSD2 peptide methylation, AlphaScreen, 120 min. inhibition, % at 12.5 µM. actives 0.54% (n = 310,000). AID 743445; in the data active = inhibition above about 50%
Casp6 inh – caspase-6 (human) enzyme inhibition; purified caspase-6, Z-VEID-R110 cleavage fluorescence; inhibition, % at 12.5 µM; actives 0.53% (n = 350,000); AID 686996;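 active = mean inhibition across replicates at least about 35%, with every replicate also reaching that limit, limit read from the data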;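 note: 0% = median of neutral control wells and 100% = no fluorescence left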
FGF22 binding – shifts melting point of recombinant human FGF22; recombinant FGF22 thermal shift, SYPRO orange fluorescence; percent of sucrose octasulfate shift, DMSO zero; activity (Tm shift, normalised), % at 9.99 µM; Q9HCT0; actives 1.5% (n = 340,000);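 active = mean Tm shift, scaled 0 neutral to 100 positive control, at about 1.3% or above, every replicate too, limit read from the data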
UCH37 DUB inh – inhibitors of human deubiquitinating enzyme UCH37; Q9Y5K5; purified proteasome/UCH37, Ub-AMC cleavage fluorescence; inhibition, % (test concentration not listed); actives 0.33% (n = 330,000); AID 588478;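 active = mean inhibition over replicate wells above about 20%, limit read from the data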;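 note: 0% = compound-free wells with enzyme and 100% = wells lacking proteasome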
Target sequence (Q9Y5K5 whole entry, looked up): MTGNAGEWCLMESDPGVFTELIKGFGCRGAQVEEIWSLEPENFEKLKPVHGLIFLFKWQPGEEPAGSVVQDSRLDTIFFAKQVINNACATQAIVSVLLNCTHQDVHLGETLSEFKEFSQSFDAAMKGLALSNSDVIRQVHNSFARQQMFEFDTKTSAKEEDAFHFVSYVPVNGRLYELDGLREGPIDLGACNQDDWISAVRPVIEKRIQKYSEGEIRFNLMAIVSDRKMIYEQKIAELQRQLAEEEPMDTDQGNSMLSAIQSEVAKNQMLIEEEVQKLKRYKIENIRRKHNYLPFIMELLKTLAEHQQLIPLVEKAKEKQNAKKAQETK
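Signal – fluorescence, ex 355 nm, em 460 nm · System – Proteasome-bound UCH37 · Input – 0.15 nM proteasome as dispensed · Timing – 30 min preincubation with enzyme, 25 min cleavage at room temperature · Read-out basis – percent inhibition of cleavage signal versus uninhibited and no-proteasome wells · Medium – Tris-HCl pH 7.4 with ATP-MgCl2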
The depositor's hits bear a star; . = no result given. An excerpt weighted towards active compounds, which were near 2.6% of everything screened.

SMILES | SIRT5 block | NSD2 HMT inh | Casp6 inh | FGF22 binding | UCH37 DUB inh
C[C@H](CO)N1C[C@H](C)[C@H](CN(C)Cc2ccncc2)Oc2ncccc2C1=O | -1 | . | . | 0 | .
Cc1ccc(CN(C)C[C@@H]2OCc3cnnn3CCCC(=O)N([C@H](C)CO)C[C@@H]2C)cc1 | 18* | . | 0 | 0 | .
CCOC(=O)Cc1c(Cl)c2ccccc2[nH]c1=O | 0 | -2 | -1 | 43* | -3
CCOC(=O)C1=C(C)NC(C)=C(C(=O)OCC)C1C(=O)OCC(=O)N1CCC(C)CC1 | . | 0 | -2 | 43* | -27
Cc1cc(C)nc(NN=Cc2ccccc2OCc2ccc(Cl)cc2)n1 | . | . | . | . | 0
CCc1cnc(N2[C@H](C#N)[C@H](c3ccc(C#CCC4CCCC4)cc3)[C@@H]2CO)s1 | 1 | . | 0 | 0 | .
C[C@@H]1CN([C@@H](C)CO)S(=O)(=O)c2ccc(C3=CCCCC3)cc2O[C@@H]1CN(C)C(=O)Cc1cccnc1 | 1 | . | 1 | 0 | .
CO[C@@H]1CN(C)C(=O)c2cc(NC(=O)Nc3ccccc3Cl)ccc2OC[C@@H](C)N(C(C)=O)C[C@H]1C | -3 | . | -1 | 0 | .
Cc1noc(C)c1S(=O)(=O)Nc1cccc2c1O[C@@H](CN(C)C(=O)NC1CCCCC1)[C@@H](C)CN([C@H](C)CO)C2=O | 0 | . | -2 | 0 | .
CCN(CC(=O)Nc1c(F)cccc1F)C(=O)c1ccc2c(=O)n3c(nc2c1)CCC3 | -1 | -2 | -2 | . | -12
COc1ccc(S(=O)(=O)NNC(=O)c2ccccc2-n2cccc2)cc1 | -3 | 9 | -1 | 43* | 0
Nc1cccc(C(=O)OCC(=O)NC2CCCc3ccccc32)c1 (configuration not stated) | 0 | -2 | -6 | 0 | -7
O=c1cc(-c2ccc([N+](=O)[O-])cc2)c2ccc(O)cc2o1 | 10 | 0 | 2 | 45* | 1
O=C(O)COc1ccc(/C=N/n2c(COc3ccccc3)nc3ccccc3c2=O)cc1 | -5 | -2 | -3 | 0 | .
COc1ccc(Nc2nc3ccccc3s2)cc1 | -1 | -6 | 0 | 2.6* | 3
Cc1ccc(OCC(=O)NN=Cc2cccn2C)cc1C | . | . | . | . | 5
C[C@@H]1CN([C@@H](C)CO)C(=O)Cc2cc(NS(=O)(=O)c3ccccc3)ccc2O[C@@H]1CN(C)Cc1ccc(Cl)c(Cl)c1 | -6 | . | -2 | 0 | .
Cc1cc(=O)[nH]c(SCc2nc3ccc([N+](=O)[O-])cc3[nH]2)n1 | 3 | . | 12 | 0 | 3
CCCNC(=O)N(C)C[C@@H]1Oc2cc(-c3cncnc3)ccc2S(=O)(=O)N([C@@H](C)CO)C[C@H]1C | 2 | . | 1 | 0 | .
CCS(=O)(=O)c1nc(S(=O)(=O)c2ccc(Cl)cc2)c(N2CCOCC2)s1 | -4 | -1 | 38* | 0 | 5
O=C(O)c1ccc2[nH]c3c(c2c1)CCCC3 | -6 | 1 | 29 | 0 | 21*
CS(=O)(=O)Nc1ccc2c(c1)[C@H]1C[C@H](CC(=O)NCc3ccccc3F)O[C@H](CO)[C@H]1O2 | -1 | . | -1 | 0 | .
CCNC(=S)NN=Cc1ccc(OCC(=O)Nc2ccc(C)cc2)cc1 | . | . | . | . | -2
CC(=O)N(C)C[C@@H]1Oc2ncc(C#Cc3ccccn3)cc2C(=O)N([C@H](C)CO)C[C@H]1C | 5 | . | -1 | 0 | .
Cc1cc(C)n2cc(CSCC(=O)O)nc2n1 | . | -2 | . | . | -213
C[C@H](CO)N1C[C@H](C)[C@H](CN(C)Cc2ccncc2)Oc2c(NS(=O)(=O)c3ccc(F)cc3)cccc2C1=O | -2 | . | 2 | 0 | .
Oc1ccc(/C=N\Nc2cc(N3CCOCC3)nc(N3CCOCC3)n2)c(O)c1 | 3 | 153* | 7 | 0 | .
O=S(=O)(c1ccc(F)cc1)N1CCCCN2[C@H](C1)[C@H](c1ccc(-c3cncnc3)cc1)[C@@H]2CO | 5 | . | 1 | 0 | .
CC(C)NC(=O)N(C)C[C@@H]1Oc2c(NC(=O)c3nc4ccccc4s3)cccc2C(=O)N([C@@H](C)CO)C[C@H]1C | 2 | . | 2 | 0 | .
CN(C)C=Nc1nc(-c2ccc3c(c2)OCO3)cs1 | . | . | . | . | 26*
